Laboratory results as given in ChEMBL document CHEMBL3352006, “Further evaluation of novel structural modifications to scaffolds that engender PLD isoform selective inhibition” (Bioorg Med Chem Lett, 2014).

How the values were obtained:
Calu-1 [1] = assay: Selectivity ratio of IC50 for PLD1 (unknown origin) expressed in human Calu1 cells to IC50 for PLD2 (unknown origin) expressed in HEK293-gfp cells; type: cell-based
Phospholipase D2 = Phospholipase D2 (Homo sapiens, UniProt O14939); assay: Inhibition of PLD2 (unknown origin) expressed in HEK293-gfp cells by cell-based assay
Phospholipase D2, sequence (O14939 whole entry): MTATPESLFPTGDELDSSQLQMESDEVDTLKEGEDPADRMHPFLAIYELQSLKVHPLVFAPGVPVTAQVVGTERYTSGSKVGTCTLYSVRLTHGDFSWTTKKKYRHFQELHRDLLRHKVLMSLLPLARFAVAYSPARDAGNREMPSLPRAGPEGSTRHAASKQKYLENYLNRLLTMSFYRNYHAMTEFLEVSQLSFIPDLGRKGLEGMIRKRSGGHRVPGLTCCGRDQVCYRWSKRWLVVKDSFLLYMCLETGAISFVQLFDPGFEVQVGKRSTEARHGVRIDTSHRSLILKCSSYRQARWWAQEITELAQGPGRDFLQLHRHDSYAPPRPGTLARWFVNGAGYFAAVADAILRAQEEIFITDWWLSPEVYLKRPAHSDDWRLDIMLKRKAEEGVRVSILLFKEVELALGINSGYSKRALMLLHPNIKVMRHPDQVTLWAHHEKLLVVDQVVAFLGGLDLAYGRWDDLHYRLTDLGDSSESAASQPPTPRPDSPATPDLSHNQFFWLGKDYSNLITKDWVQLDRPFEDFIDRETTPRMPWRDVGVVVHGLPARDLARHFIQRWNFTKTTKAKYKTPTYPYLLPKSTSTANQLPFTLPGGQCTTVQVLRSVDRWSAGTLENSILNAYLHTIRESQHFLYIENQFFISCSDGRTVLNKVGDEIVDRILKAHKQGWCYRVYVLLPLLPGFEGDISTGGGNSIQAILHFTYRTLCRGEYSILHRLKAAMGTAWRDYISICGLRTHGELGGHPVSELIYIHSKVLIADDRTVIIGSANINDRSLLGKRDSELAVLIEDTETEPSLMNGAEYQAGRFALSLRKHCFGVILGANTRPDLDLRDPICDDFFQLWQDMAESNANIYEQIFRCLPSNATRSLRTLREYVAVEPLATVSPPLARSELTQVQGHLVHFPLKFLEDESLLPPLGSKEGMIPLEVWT
Procedure, shortened: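 Cellular assay in HEK293-gfp PLD2 cells; each IC50 determined in triplicate.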

Phospholipase D1 = molecular target: T1, Phospholipase D1 (Homo sapiens, UniProt Q13393); assay: Inhibition of PLD1 (unknown origin) expressed in human Calu1 cells by cell-based assay; parameters: species or system Calu-1
T1 sequence (Q13393 whole entry): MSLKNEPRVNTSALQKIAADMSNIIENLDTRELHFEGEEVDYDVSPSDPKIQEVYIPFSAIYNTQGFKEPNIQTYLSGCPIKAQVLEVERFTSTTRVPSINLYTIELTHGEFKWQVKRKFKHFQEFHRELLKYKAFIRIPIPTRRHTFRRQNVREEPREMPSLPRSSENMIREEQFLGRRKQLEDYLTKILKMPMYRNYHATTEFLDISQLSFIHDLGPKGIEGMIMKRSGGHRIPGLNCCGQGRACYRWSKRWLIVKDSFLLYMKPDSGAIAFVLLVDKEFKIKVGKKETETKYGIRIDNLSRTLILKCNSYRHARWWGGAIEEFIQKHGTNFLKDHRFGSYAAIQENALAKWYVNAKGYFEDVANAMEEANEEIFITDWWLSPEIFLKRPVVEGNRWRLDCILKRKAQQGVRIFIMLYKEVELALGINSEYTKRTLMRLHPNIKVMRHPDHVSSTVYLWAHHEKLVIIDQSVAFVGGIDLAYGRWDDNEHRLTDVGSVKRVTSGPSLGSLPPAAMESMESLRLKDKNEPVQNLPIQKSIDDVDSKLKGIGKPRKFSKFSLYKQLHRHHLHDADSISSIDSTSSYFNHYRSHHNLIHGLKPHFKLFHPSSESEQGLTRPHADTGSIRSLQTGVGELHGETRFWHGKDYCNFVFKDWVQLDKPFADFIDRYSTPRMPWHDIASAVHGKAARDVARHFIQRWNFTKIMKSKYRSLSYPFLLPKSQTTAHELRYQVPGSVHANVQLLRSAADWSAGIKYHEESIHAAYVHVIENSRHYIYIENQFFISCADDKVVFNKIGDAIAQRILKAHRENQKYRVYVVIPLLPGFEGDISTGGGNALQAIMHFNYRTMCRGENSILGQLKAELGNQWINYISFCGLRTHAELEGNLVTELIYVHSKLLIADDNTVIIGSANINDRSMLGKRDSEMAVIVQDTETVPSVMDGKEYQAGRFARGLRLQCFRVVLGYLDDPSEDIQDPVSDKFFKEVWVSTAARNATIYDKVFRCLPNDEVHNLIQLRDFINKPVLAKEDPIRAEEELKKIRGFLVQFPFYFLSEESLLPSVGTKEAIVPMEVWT

Calu-1 [2] = assay: Selectivity ratio of IC50 for PLD2 (unknown origin) expressed in HEK293-gfp cells to IC50 for PLD1 (unknown origin) expressed in human Calu1 cells; type: cell-based
Procedure, shortened: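 Both IC50s come from cellular assays. PLD1 was measured in Calu-1 cells and PLD2 in HEK293-gfp PLD2 cells. Each IC50 was determined in triplicate. The value is the PLD2 IC50 divided by the PLD1 IC50.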

D(2) dopamine receptor = D(2) dopamine receptor (Homo sapiens, UniProt P14416); assay: Inhibition of dopamine D2 receptor (unknown origin)
D(2) dopamine receptor, sequence (P14416 whole entry): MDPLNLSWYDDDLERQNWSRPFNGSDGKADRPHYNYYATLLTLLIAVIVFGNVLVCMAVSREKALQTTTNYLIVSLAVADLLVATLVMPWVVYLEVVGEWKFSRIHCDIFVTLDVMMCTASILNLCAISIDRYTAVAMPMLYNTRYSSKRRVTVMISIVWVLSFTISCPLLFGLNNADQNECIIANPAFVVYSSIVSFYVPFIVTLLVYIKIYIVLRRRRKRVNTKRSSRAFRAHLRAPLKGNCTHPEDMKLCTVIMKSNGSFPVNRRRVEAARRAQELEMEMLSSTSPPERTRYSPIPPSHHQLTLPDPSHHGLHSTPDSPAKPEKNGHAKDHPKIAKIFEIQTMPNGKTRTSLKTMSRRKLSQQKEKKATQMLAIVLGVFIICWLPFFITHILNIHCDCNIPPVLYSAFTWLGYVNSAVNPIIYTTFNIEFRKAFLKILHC

Compound	Ratio IC50 (Calu-1 [1])	IC50 (Phospholipase D2) [µM]	IC50 (Phospholipase D1) [µM]	Ratio IC50 (Calu-1 [2])	IC50 (D(2) dopamine receptor) [µM]
CC(CNC(=O)c1ccc(F)c(F)c1)N1CCC2(CC1)C(=O)NCN2c1ccccc1 (racemic)	63	0.017	1.08		
CC1CC(n2c(=O)[nH]c3ccccc32)CCN1CCNC(=O)[C@@H]1C[C@H]1c1ccccc1 (relative stereo)			0.115	24	
O=C(NCCN1CC2CC(n3c(=O)[nH]c4ccccc43)CC2C1)c1ccc(F)c(F)c1 (stereo not drawn)		3.25	0.82	3.9	
O=C(NCCN1CC2CC(n3c(=O)[nH]c4ccccc43)CC2C1)c1ccc(Br)cc1 (stereo not drawn)			0.468	5.5	
O=C(NCCN1CC2CC(n3c(=O)[nH]c4ccccc43)CC2C1)[C@@H]1C[C@H]1c1ccccc1 (relative stereo)		0.115	1.08		
O=C(NCCN1CC2CC(n3c(=O)[nH]c4ccccc43)CC2C1)c1ccc(F)cc1 (stereo not drawn)		3.57	0.87	4	
O=C(NCCN1CC2CC(n3c(=O)[nH]c4ccccc43)CC2C1)c1cc2cc(F)ccc2[nH]1 (stereo not drawn)		1.24	0.23	5.4	
CC1CC(n2c(=O)[nH]c3ccccc32)CCN1CCNC(=O)c1ccc(F)cc1 (stereo not drawn)			0.636	11.5	
CC(CNC(=O)c1ccc(F)cc1)N1CCC2(CC1)C(=O)NCN2c1ccccc1 (racemic)	5	0.29	1.49		
CC(CNC(=O)c1ccc2ccccc2c1)N1CCC2(CC1)C(=O)NCN2c1ccccc1 (racemic)	5	0.064	0.315		
O=C(NCCN1CCC(n2c(=O)[nH]c3ccccc32)C(F)C1)c1ccc(F)c(F)c1 (stereo not drawn)			0.021	4.7	> 10
CC(CNC(=O)c1cc2cc(F)ccc2[nH]1)N1CCC2(CC1)C(=O)NCN2c1ccccc1 (racemic)	2	0.018	0.035		
O=C(NCCN1CC2CC(n3c(=O)[nH]c4ccccc43)CC2C1)c1cc2ccccc2[nH]1 (stereo not drawn)		0.22	0.072	3	
O=C(NCCN1CC2CC(n3c(=O)[nH]c4ccccc43)CC2C1)c1ccc2ccccc2c1 (stereo not drawn)			0.244	7.3	
CC(CNC(=O)c1ccc(Br)cc1)N1CCC2(CC1)C(=O)NCN2c1ccccc1 (racemic)	2	0.12	0.23		
CC(CNC(=O)c1cc2ccccc2[nH]1)N1CCC2(CC1)C(=O)NCN2c1ccccc1 (racemic)	3	0.006	0.021		
